Experimental data reported in publication PMC5695149 (Theranostics, 2017).
Starred links: 1 amine or outer side, 2 acyl side, 3 side chain; linkers in the order of their positions; H or OH if unused. Positions of bridges follow the written chain, without caps; N, C: chain ends. Non-standard residues stand in square brackets, D forms with d. Residues, ends and D or L forms follow the SMILES beside them. hNle(4R-Ph,7-yl) = O=C([C@H](C[C@@H](CCC[*:3])c1ccccc1)N[*:1])[*:2]; X1 = C[C@H](CCC[*:3])C[C@H](N[*:1])C(=O)[*:2]

Tests used:
MDMX = target: T1, MDMX (Homo sapiens, UniProt O15151); test: Fluorescence polarization assay, FITC-labeled peptide with GST-labeled MDMX; assay type: binding; details: compared within the library
T1 sequence (O15151 1-490): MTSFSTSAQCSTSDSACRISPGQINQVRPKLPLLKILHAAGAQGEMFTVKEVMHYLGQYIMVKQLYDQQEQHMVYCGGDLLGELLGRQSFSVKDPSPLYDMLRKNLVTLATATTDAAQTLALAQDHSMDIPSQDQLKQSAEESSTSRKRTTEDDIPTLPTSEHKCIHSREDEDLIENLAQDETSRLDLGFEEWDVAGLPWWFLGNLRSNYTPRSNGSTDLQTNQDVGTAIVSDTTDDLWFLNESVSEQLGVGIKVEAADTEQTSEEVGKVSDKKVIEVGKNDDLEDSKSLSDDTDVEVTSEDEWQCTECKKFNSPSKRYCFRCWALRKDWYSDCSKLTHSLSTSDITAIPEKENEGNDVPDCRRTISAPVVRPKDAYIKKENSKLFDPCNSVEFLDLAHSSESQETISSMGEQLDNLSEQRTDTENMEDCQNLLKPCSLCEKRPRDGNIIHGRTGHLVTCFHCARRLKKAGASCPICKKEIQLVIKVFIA
Method in brief: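 Fluorescence polarization: FITC-labelled peptide (10 or 20 nM) incubated with MDMX protein in 140 mM NaCl, 50 mM Tris pH 8.0 for 1 h at room temperature. Peptide concentration set from FITC absorbance at 494 nm. Kd obtained by nonlinear regression of dose-response curves.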

Skov-3 cells = test: Cell viability; assay type: cell-based; details: Skov-3 (mutant p53), up to 50 μM, 48 h
Method in brief: (§1)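 MTT assay: cells at 5 × 10^3/well were exposed to test compound (3.12, 6.25, 12.5, 25, 50 µM) in serum-free medium for 4 h. Serum was then restored for a further 44 h. MTT (5 mg/mL in PBS) was added for 4 h at 37 °C, 5% CO2. Formazan was dissolved in DMSO and absorbance read at 490 nm. At least three independent measurements, SEM shown.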

MDA-231 cells = test: Cell viability; assay type: cell-based; details: MDA-231 (mutant p53), up to 50 μM, 48 h
Method in brief: as §1

HEK-293 cells = test: Cell viability; assay type: cell-based; details: HEK-293 normal cells, 3.12-50 µM, 48 h
Method in brief: (§2)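 MTT viability assay. Cells were seeded at 5 × 10³/well and given the test compound at 3.12, 6.25, 12.5, 25 or 50 µM in serum-free medium for 4 h. Serum was then replaced and cells incubated a further 44 h. MTT (5 mg/mL in PBS) was added for 4 h at 37 °C, 5% CO2, and formazan was dissolved in DMSO. A490 was read. SEM from at least three independent measurements.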

QSG-7701 cells [1] = test: Cell viability; assay type: cell-based; details: QSG-7701 normal cells, 3.12-50 µM, 48 h
Method in brief: as §2

p53 [2] = test: Western blot of p53 expression, PA-1; assay type: cell-based, human; details: PA-1, 40 µM peptide, 48 h
Method in brief: (§3)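 Cells in 6-well plates were treated 48 h, then lysed in Tris-SDS buffer (pH 6.8). 20 μg protein was run on 10% SDS-PAGE and transferred to nitrocellulose. Blots were probed overnight at 4 °C with rabbit monoclonal anti-p53 (1:500), with pan-actin (1:1000) as reference. Goat secondary antibodies were applied 1 h at room temperature, with chemiluminescent detection.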

p53 [3] = test: Western blot of p53 expression, MCF-7; assay type: cell-based; details: MCF-7, 40 µM peptide, 48 h
Method in brief: as §3

PA-1 cells [4] = test: Cellular uptake of FITC-labelled peptides, confocal microscopy and FACS, PA-1; assay type: cell-based, human; details: 37°C, 2 h
MCF-7 cells = test: Cellular uptake of FITC-labelled peptides, confocal microscopy, MCF-7; assay type: cell-based; details: MCF-7, FITC-labeled peptide, 37°C, 2 h
Method in brief: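 Cells in DMEM + 10% FBS (50000/well) were grown 1 day to ~80% adherence. FITC-labelled peptide (1 mM DMSO stock) was added to 5 µM final at 37 °C. Cells were washed 3× in PBS, fixed in 4% formaldehyde for 10 min, stained with DAPI 1 μg/mL for 5 min, and imaged by confocal microscopy. PA-1 uptake was also quantified by flow cytometry.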

p53-MDM2 binding = p53-MDM2 binding (Homo sapiens, UniProt Q00987); test: Immunoprecipitation of p53-MDM2 from PA-1 cell lysates, western blotting; assay type: cell-based; details: PA-1, 40 μM, 4 h, versus DMSO control, 10% FBS
Method in brief: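 Exponentially growing PA-1 cells received the test compound or an equal volume of DMSO. Cells were lysed in 50 mM Tris pH 8.0, 150 mM NaCl, 1 mM EDTA, 0.5% NP-40. Extract (500 µg) was precleared 2 h on protein G Sepharose, then incubated with rabbit monoclonal anti-p53 or mouse monoclonal anti-MDM2. Complexes were captured on protein G beads overnight at 4 °C and washed five times in cold lysis buffer. Western blots were probed for p53, MDM2 and pan-actin.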

sox2 and foxA2 genes = test: RT-qPCR of stemness and differentiation genes, PA-1; assay type: cell-based, human; details: PA-1, 40 µM, 48 h
Method in brief: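 Exponentially growing PA-1 cells were seeded in 6-well plates and treated 48 h with 40 µM peptide; nutlin-3a at 1 µM was the comparator. mRNA was quantified by real-time qPCR and expressed as fold increase. Triplicates from three independent experiments, SEM shown.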

PA-1 cells [5] = test: Annexin-V/PI apoptosis assay, PA-1; assay type: cell-based, human; details: PA-1, 40 μM peptides or 5 μM nutlin-3a, 48 h
Method in brief: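 Exposed PA-1 cells were stained with Annexin-V/PI. Apoptotic cells were counted as the sum of quadrants Q1+Q2+Q3 and reported as a ratio of total cells.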

PA-1 cells [6] = test: Cell cycle analysis by PI staining and flow cytometry, PA-1; assay type: cell-based, human; details: PA-1, 40 μM peptides or 5 μM nutlin-3a, 48 h
QSG-7701 cells [7] = test: Cell cycle analysis by PI staining and flow cytometry, QSG-7701; assay type: cell-based; details: QSG-7701, 48 h, PI staining
caspase-3 = test: Caspase-3 activity assay, PA-1; assay type: cell-based, human
Method in brief: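 Apoptosis in PA-1 cells was read as caspase-3 activity after exposing the cells to a caspase-3-specific substrate.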

p53 [8] = test: p53 accumulation kinetics in HCT-116 Venus knock-in cell line; assay type: cell-based; details: HCT-116 p53-VKI; PhR 40 µM; nutlin-3a 0.5 or 5 µM (Fig. S9 legend)
PA-1 xenograft = test: Antitumor efficacy in PA-1 human xenograft model; assay type: in vivo, mice; details: for mice that died during the treatment period: 21 days of treatment
Method in brief: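 Female athymic nude mice (BALB/c nu, 6 weeks) received 1 × 10^7 PA-1 cells in DMEM subcutaneously in the lower flank. After 10-15 days, mice with 100-150 mm3 tumors were randomized into 3 groups of 5-6. Test compound at 10 mg/kg, or PBS as negative control, was injected intratumorally every 2 days from day 0 for 21 days. Mice were followed a further 24 days; survival plotted as Kaplan-Meier curves.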

[9] = Mice voluntary cage-wheel exercise assay; assay type: in vivo; details: BALB/c mice, 10 mg/kg subcutaneous, 20 days
Method in brief: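 BALB/c mice were randomly split into two groups given a single subcutaneous injection of PBS or test compound (10 mg/kg). Voluntary cage-wheel running cycles were recorded over 20 days after injection.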

Histological analysis = assay type: in vivo; details: 21 days after injection, compared with PBS-treated mice
Method in brief: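 Tumor, heart, liver, spleen, lung, kidney and brain were harvested 21 days after injection. Tissue sections were stained with hematoxylin and eosin and examined for histological changes.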

p53 and p21 = test: Immunohistochemistry of tumor tissues; assay type: in vivo, mice; details: PA-1 xenograft tumor tissue, 10 mg/kg
[10] = PA-1 xenograft, 10 mg/kg every other day

Chain of p53-MDM2 binding (Q00987 whole entry): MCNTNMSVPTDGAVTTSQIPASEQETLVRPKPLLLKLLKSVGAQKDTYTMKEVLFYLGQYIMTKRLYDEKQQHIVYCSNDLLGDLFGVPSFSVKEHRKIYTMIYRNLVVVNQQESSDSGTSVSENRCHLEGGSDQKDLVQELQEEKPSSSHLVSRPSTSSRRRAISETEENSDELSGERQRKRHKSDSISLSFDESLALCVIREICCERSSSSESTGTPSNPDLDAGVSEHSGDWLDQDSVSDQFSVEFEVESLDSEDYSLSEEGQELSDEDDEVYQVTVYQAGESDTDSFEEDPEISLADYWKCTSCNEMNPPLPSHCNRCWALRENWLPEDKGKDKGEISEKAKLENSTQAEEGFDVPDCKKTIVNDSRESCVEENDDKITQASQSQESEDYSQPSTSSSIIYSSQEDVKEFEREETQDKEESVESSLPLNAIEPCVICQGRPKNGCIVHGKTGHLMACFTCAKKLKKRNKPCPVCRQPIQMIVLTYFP

SMILES | binding ability toward MDMX (MDMX) | effect on cell viability (Skov-3 cells) | effect on cell viability (MDA-231 cells) | effect on cell growth and proliferation (HEK-293 cells) | effect on cell growth and proliferation (QSG-7701 cells [1]) | p53 expression (western blot) (p53 [2]) | p53 expression (western blot) (p53 [3]) | time to highest levels of p53 and p21 (p53 [8]) [h] | mice that died during the treatment period (PA-1 xenograft; [10]) | further results
CC(=O)N[C@@H](CC(C)C)C(=O)N[C@H](C(=O)N[C@@H](Cc1ccccc1)C(=O)N[C@H]1CSCCC[C@@H](C)C[C@@H](C(=O)N[C@@H](CCC(N)=O)C(=O)N[C@@H](CC(C)C)C(=O)N[C@H](C(=O)N[C@@H](CO)C(N)=O)[C@@H](C)O)NC(=O)[C@H](Cc2c[nH]c3ccccc23)NC(=O)[C@H](Cc2ccc(O)cc2)NC(=O)[C@H](Cc2c[nH]cn2)NC1=O)[C@@H](C)O [MeR] (Ac-LTFCHYW[X1]QLTS-NH2; thioether 4-8; N-terminus assumed) | highest binding abilities | Negligible effects | Negligible effects | little effect on the cell growth and proliferation | little effect on the cell growth and proliferation | upregulated | upregulated |  |  | 
CC(=O)N[C@@H](CC(C)C)C(=O)N[C@H](C(=O)N[C@@H](Cc1ccccc1)C(=O)N[C@H]1CSCCC[C@@H](c2ccccc2)C[C@@H](C(=O)N[C@@H](CCC(N)=O)C(=O)N[C@@H](CC(C)C)C(=O)N[C@H](C(=O)N[C@@H](CO)C(N)=O)[C@@H](C)O)NC(=O)[C@H](Cc2c[nH]c3ccccc23)NC(=O)[C@H](Cc2ccc(O)cc2)NC(=O)[C@H](Cc2c[nH]cn2)NC1=O)[C@@H](C)O [PhR] (Ac-LTFCHYW[hNle(4R-Ph,7-yl)]QLTS-NH2; thioether 4-8; N-terminus assumed) | highest binding abilities | Negligible effects | Negligible effects | little effect on the cell growth and proliferation | little effect on the cell growth and proliferation | upregulated | upregulated | 12 | no mice died | cellular uptake, comparison (PA-1 cells [4]; PA-1, 5 µM FITC-labelled peptide, confocal and flow cytometry): higher cellular uptake than MeR; internalization, live cell confocal imaging (PA-1 cells [4]; PA-1, 5 uM, live cells): internalized into the cells both in the cytoplasm and nucleus; cellular uptake, comparison (MCF-7 cells): higher cellular uptake than MeR; MDM2 protein bound to p53 (IP and western blotting) (p53-MDM2 binding): substantial reduction of MDM2 protein bound to p53; expression of differentiation gene foxA2 (qPCR) (sox2 and foxA2 genes): upregulation; expression of stemness gene sox2 (qPCR) (sox2 and foxA2 genes): significant downregulation; apoptotic effect (Annexin-V/PI) (PA-1 cells [5]): more pronounced in PA-1 than those of MeR and nutlin-3a; cell-cycle arrest (PA-1 cells [6]): more effective in inducing cell-cycle arrest in the G2/M phase than MeR and nutlin-3a; cell-cycle arrest in normal cell line (QSG-7701 cells [7]): did not induce cell cycle arrest; apoptosis by caspase-3 activity (caspase-3; PA-1, dose ladder): dose-dependent apoptosis; survival (Kaplan-Meier) (PA-1 xenograft; treated for 21 days and raised for another 24 days post treatment): able to prolong the lives of the mice; voluntary running cycles versus PBS group [9]: no significant differences; histological changes of major organs (H&E) (Histological analysis): no signs of organ lesions; p53 and p21 expression in tumor tissues (immunohistochemistry) (p53 and p21): higher expression levels of p53 and p21
COc1ccc(C2=N[C@@H](c3ccc(Cl)cc3)[C@@H](c3ccc(Cl)cc3)N2C(=O)N2CCNC(=O)C2)c(OC(C)C)c1 [nutlin-3a] |  |  |  |  |  |  |  | 48 | three in ten | apoptosis by caspase-3 activity (caspase-3; PA-1, at a low dose): minimal apoptosis; caspase-3 activity (caspase-3; PA-1, at higher doses (>5 μM)): no caspase-3 activity was detected; mice death in the first week of treatment (PA-1 xenograft; [10]): 20%; tumor growth inhibition (TGI) (PA-1 xenograft; PA-1 xenograft, athymic nude mice, 10 mg/kg every other day, intratumoral injection, 3 weeks): 30%
